Rows were chosen to be rich in hits. Some 5.8% of all compounds tested hit in one or more screens of this group.
Pf Dd2 inh – P. falciparum Dd2 growth inhibitors, primary screen, SYBR Green fluorescence, single dose replicates. 72 h; stronger effect = lower value. 94,000 compounds, 2.3% hits. activity change, % at 10 µM; in the data active means activity change below about -80%; inconclusive means no clear call, values can overlap the other calls
IDH1 R132H inh – inhibitors of IDH1 R132H reductase, primary screen, biochemical, plate reader, single point; diaphorase/resazurin fluorescence, 60 min; AID 624101, 2012; inhibition, % at 10 µM; 70,000 compounds, 0.18% hits; in the data active means inhibition above about 34%; inconclusive means no clear call, values can overlap the other calls; inactive means below about 11%;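 further: 0% = DMSO and 100% = no enzyme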
Target sequence (O75874 whole entry R132H): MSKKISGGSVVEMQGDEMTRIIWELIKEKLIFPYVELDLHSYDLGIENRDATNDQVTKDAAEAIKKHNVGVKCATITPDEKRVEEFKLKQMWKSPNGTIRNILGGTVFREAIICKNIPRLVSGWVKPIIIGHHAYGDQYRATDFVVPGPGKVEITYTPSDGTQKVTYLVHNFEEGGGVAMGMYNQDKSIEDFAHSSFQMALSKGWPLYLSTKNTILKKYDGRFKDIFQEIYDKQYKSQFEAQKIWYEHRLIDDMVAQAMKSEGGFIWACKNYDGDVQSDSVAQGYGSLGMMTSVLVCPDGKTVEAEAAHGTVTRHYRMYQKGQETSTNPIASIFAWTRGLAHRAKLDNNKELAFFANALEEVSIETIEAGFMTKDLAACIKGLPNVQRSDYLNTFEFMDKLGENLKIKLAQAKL
GASC1 inh – inhibitors of GASC-1 (KDM4C) histone demethylase, primary screen, biochemical, single concentration HTS. Lysine-specific demethylase 4C (Homo sapiens), Q9H3R0. GST-KDM4C 2-372, H3K9me3 peptide, LANCE TR-FRET. inhibition, % at 12.5 µM. 96,000 compounds, 0.15% hits. AID 720574, 2013;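 active means mean replicate inhibition above about 25%, with at least 55% of replicates also reaching it, limit read from the data, passing the limit was not always enough; inconclusive means only one of those two conditions met; inactive means neither condition met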
Target sequence (Q9H3R0 2-372 limits assumed): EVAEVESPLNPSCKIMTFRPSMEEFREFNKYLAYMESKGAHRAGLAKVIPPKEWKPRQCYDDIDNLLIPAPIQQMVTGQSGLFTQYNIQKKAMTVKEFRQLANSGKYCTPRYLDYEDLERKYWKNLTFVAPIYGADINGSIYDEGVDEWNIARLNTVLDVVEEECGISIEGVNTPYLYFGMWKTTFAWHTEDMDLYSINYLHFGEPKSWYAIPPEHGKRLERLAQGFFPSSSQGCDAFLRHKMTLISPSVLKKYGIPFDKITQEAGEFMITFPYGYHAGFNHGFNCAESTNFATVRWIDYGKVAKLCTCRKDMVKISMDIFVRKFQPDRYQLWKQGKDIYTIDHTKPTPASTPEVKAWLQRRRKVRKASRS
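Material: N-terminal GST-fused human GASC-1 (KDM4C) fragment, residues 2-372. Input: 10 nM enzyme. Incubation: enzyme reaction 30 min, then detection 60 min, both room temperature. Doses: one test concentration per compound. Read-out basis: inhibition from TR-FRET ratio decrease. Detection: LANCE TR-FRET, excitation 340 nm, emissions 618 and 671 nm.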
T cruzi growth-1 – T. cruzi intracellular proliferation inhibitors, primary screen, cell-based, beta-gal Tulahuen parasites, NIH3T3 host, luminescence; inhibition, % at 8.34 µM; T. cruzi beta-gal in NIH3T3, GalScreen luminescence, 90 h; 77,000 compounds, 5.9% hits;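 active means mean inhibition above about 93%, with at least 55% of replicates each passing it, limit read from the data, passing the limit was not always enough; inconclusive means only one of those two conditions holds; inactive means neither condition holds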
T cruzi growth-2 – T. cruzi intracellular proliferation inhibitors, confirmation, cell-based, NIH3T3 host, beta-gal parasite, luminescence, cherry-pick; shares compounds with T cruzi growth-1; T. cruzi beta-gal in NIH3T3, GalScreen luminescence, 90 h; inhibition, % at 8.35 µM; 5,600 compounds, 72% hits; AID 651739, 2012;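 active means mean replicate inhibition above about 95% and at least 55% of replicates individually reaching it, limit read from the data; inconclusive means only one of the two criteria is met; inactive means neither criterion is met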
T cruzi growth-3 – inhibitors of intracellular T. cruzi replication, confirmation, NIH3T3 host cells, beta-gal parasites, cherry-pick, set 2; shares compounds with T cruzi growth-1; T. cruzi beta-gal in NIH3T3, GalScreen luminescence, 90 h; inhibition, % at 2.09 µM; 5,600 compounds, 21% hits;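 active means mean inhibition above about 95%, with at least 55% of replicates also reaching it, limit read from the data; inconclusive means meets just one of the two conditions; inactive means meets neither condition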;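 further: plate controls were neutral control median for no effect and positive control median for full effect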
3T3 cytotox – cytotoxicity in mouse NIH/3T3 fibroblasts, confirmation, cytotoxicity control for T. cruzi proliferation inhibitor project, cell-based, cherry-pick, single point. shares compounds with T cruzi growth-1. 5,600 compounds, 14% hits. cytotoxicity (signal decrease), % at 8.35 µM. NIH/3T3 viability, CellTiter-Glo ATP luminescence, 90 h;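 active means mean signal decrease across replicates above about 35% based on untreated-well scatter, with enough replicates individually passing, limit read from the data; inconclusive means no rule stated though some were filed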;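 further: 0% = median of neutral control wells and 100% = median of positive control wells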
3T3 cytotox 2 – NIH/3T3 fibroblast cytotoxicity, confirmation, cytotoxicity control, cell-based, cherry-pick, single point, set 2 | AID 651744, 2012 | 5,600 compounds, 56% hits | inhibition, % at 24.9 µM | NIH/3T3 viability, CellTiter-Glo ATP luminescence, 90 h | shares compounds with T cruzi growth-1;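 active means mean loss of cell viability signal at or above a set limit, and enough replicates individually reaching it; inconclusive means meets only the mean limit or only the replicate share; inactive means meets neither condition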;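 further: 0% = median of neutral control wells and 100% = median of positive control wells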
Numbers without * were called inactive; ? = inconclusive; · = not tested or not shown.

SMILES | Pf Dd2 inh | IDH1 R132H inh | GASC1 inh | T cruzi growth-1 | T cruzi growth-2 | T cruzi growth-3 | 3T3 cytotox | 3T3 cytotox 2
CCCN1C(=O)C(O)(CC(=O)c2ccc(OC)c([N+](=O)[O-])c2)c2cc(Br)ccc21 (stereo not given) | · | 0 | · | · | · | · | · | ·
C[C@H]1CN([C@@H](C)CO)S(=O)(=O)c2ccc(/C=C/c3ccccc3)cc2O[C@H]1CN(C)Cc1ccccc1 | -18 | 0 | · | 110* | 97* | 113* | -4 | 103*
O=C(CSc1nnc(-c2cccc3ccccc23)o1)Nc1cccc(F)c1 | · | 0 | · | · | · | · | · | ·
C[C@@H]1CCCCO[C@@H](CN(C)Cc2ccc(C(=O)Nc3ccccc3N)cc2)[C@@H](C)CN([C@H](C)CO)C(=O)c2cc(NS(=O)(=O)c3cccs3)ccc2O1 | ? | · | 0 | · | · | · | · | ·
COc1cccc(NC(=O)N(C)C[C@@H]2Oc3ncc(C#Cc4ccccc4)cc3C(=O)N([C@@H](C)CO)C[C@@H]2C)c1 | -48 | 0 | · | ? | 100* | 58 | 29 | 12
COc1ccccc1C#Cc1ccc([C@@H]2[C@H](CO)N3CCCCN(S(C)(=O)=O)C[C@@H]23)cc1 | -48 | · | 2 | 91 | · | · | · | ·
C[C@H](CO)N1C[C@H](C)[C@H](CN(C)S(C)(=O)=O)Oc2cc(C#Cc3ccc(F)cc3)ccc2S1(=O)=O | -26 | -3 | 8 | 115* | 103* | 71 | 12 | 51*
Cc1nc(CSc2nc3sc(C)c(C)c3c(=O)n2-c2ccccc2)cs1 | · | 1 | · | · | · | · | · | ·
C[C@H](CO)N1C[C@H](C)[C@@H](CN(C)C(=O)Nc2ccc(C(F)(F)F)cc2)Oc2ncc(C3=CCCC3)cc2C1=O | -54 | · | 1 | 102* | 103* | 52 | 18 | 74*
C[C@@H]1CN([C@@H](C)CO)S(=O)(=O)c2ccc(-c3ccc(F)cc3)cc2O[C@@H]1CN(C)Cc1cccc(F)c1 | -22 | -1 | 0 | 52 | · | · | · | ·
COc1ccc(S(=O)(=O)Nc2ccc3c(c2)C(=O)N([C@@H](C)CO)C[C@@H](C)[C@H](CN(C)S(=O)(=O)c2ccc(F)cc2)OCCCC[C@H](C)O3)cc1 | -28 | · | · | 100* | 103* | 39 | 30 | 5
COc1ccc(NC(=O)Nc2cccc3c2O[C@@H](CN(C)Cc2ccc(Cl)c(Cl)c2)[C@@H](C)CN([C@H](C)CO)C3=O)cc1 | -35 | · | · | ? | 111* | 61 | -1 | 38*
Cc1ccc(S(=O)(=O)N(C)C[C@H]2OCCCC[C@H](C)Oc3ccc(NC(=O)Nc4ccc(F)cc4)cc3C(=O)N([C@H](C)CO)C[C@H]2C)cc1 | ? | 1 | 0 | · | · | · | · | ·
CCOc1ccc(-n2c(SCC(=O)OC)nnc2-c2ccccc2)cc1 | · | 0 | · | · | · | · | · | ·
OC[C@H]1Nc2ccc(-c3cccc(F)c3)cc2[C@@H]2[C@H]1CCN2Cc1ccc(F)cc1 | -90* | · | -1 | 111* | ? | 112* | 51* | 105*
C[C@@H](O)C#Cc1ccc([C@@H]2[C@@H](CO)N3CCCCN(C(=O)c4cccc(F)c4)C[C@@H]23)cc1 | 28 | · | 1 | 73 | · | · | · | ·
C[C@@H]1CCCCO[C@H](CN(C)Cc2ccc(Cl)c(Cl)c2)[C@@H](C)CN([C@@H](C)CO)C(=O)c2cc(NC(=O)Nc3ccc(F)cc3)ccc2O1 | -80 | 1 | -1 | 101* | 91 | 112* | -8 | 33*
O=C(NC1CCCC1)N1CCCCN2[C@H](CO)[C@@H](c3ccc(-c4ccccc4)cc3)[C@H]2C1 | 1 | · | -3 | 61 | · | · | · | ·
COc1ccc(NC(=O)N(C)C[C@@H]2Oc3cc(-c4ccc(C)cc4)ccc3S(=O)(=O)N([C@H](C)CO)C[C@H]2C)cc1 | -89* | 0 | 0 | 108* | 105* | 49 | 10 | 26*
CCc1cnc(N2[C@@H](C#N)[C@@H](c3ccc(C4=CCCC4)cc3)[C@@H]2CO)s1 | 5 | · | 3 | 96* | 105* | 74 | 24 | 42*
O=C(NC[C@@H]1[C@H](c2ccccc2)[C@H](CO)N1C(=O)C1CC1)NC1CCCC1 | 11 | · | -1 | 36 | · | · | · | ·
COc1ccc(N(C(=O)c2ccccc2)S(=O)(=O)c2cccc([N+](=O)[O-])c2)cc1 | · | 1 | · | · | · | · | · | ·
Cc1ccc(O)c(NC(=S)NC(=O)c2ccc(-c3ccccc3[N+](=O)[O-])o2)c1 | · | 0 | · | · | · | · | · | ·
C[C@H](CO)N1C[C@H](C)[C@@H](CN(C)C(=O)Nc2ccccc2)Oc2cc(C#Cc3ccccc3)ccc2S1(=O)=O | -40 | 0 | -2 | 118* | 105* | 68 | -9 | -9
Cc1ccc(S(=O)(=O)N(C)C[C@H]2OCCCC[C@@H](C)Oc3ccc(NC(=O)Nc4ccc(C(F)(F)F)cc4)cc3C(=O)N([C@H](C)CO)C[C@@H]2C)cc1 | -73 | · | -1 | · | · | · | · | ·
SMILES | Pf Dd2 inh | IDH1 R132H inh | GASC1 inh | T cruzi growth-1 | T cruzi growth-2 | T cruzi growth-3 | 3T3 cytotox | 3T3 cytotox 2
CN(C)CC#Cc1cccc(-c2nc(C(=O)N3CCN(Cc4ccccc4)CC3)cc3c2[C@@H](CCO)N(S(=O)C(C)(C)C)C3)c1 (stereo not given in full) | -3 | · | · | · | · | · | · | ·
C[C@H](CO)N1C[C@H](C)[C@H](CN(C)S(=O)(=O)c2ccc(F)cc2)Oc2cc(C#Cc3ccc(F)cc3)ccc2S1(=O)=O | -72 | · | -1 | 111* | 100* | 106* | 5 | 17
CCCC#Cc1ccc([C@@H]2[C@@H](C#N)N(C(=O)C3CCCCC3)[C@H]2CO)cc1 | -45 | · | -2 | 96* | 91 | 106* | 26 | 53*
Cc1ccc(NC(=O)CSc2nnc(-c3ccc([N+](=O)[O-])cc3)n2-c2ccccc2)cc1C | · | 0 | · | · | · | · | · | ·
C[C@H](CO)N1C[C@H](C)[C@H](CN(C)S(=O)(=O)c2ccccc2)OCc2ccccc2-c2c(n(C)c3ccccc23)C1=O | -36 | · | · | · | · | · | · | ·
COCC#Cc1ccc2c(c1)O[C@H](CN(C)S(=O)(=O)c1cccc(F)c1)[C@@H](C)CN([C@H](C)CO)S2(=O)=O | -70 | 0 | -1 | ? | 70 | 10 | 20 | 69*
N#Cc1cccc(-c2ccc([C@H]3[C@H]4CN(C(=O)Nc5ccccc5)CCCCN4[C@H]3CO)cc2)c1 | 13 | · | -1 | 57 | · | · | · | ·
CCCC#Cc1ccc2c(c1)O[C@@H](CN(C)C(=O)CC1CC1)[C@H](C)CN([C@H](C)CO)S2(=O)=O | -45 | 1 | -2 | 112* | 100* | -21 | 21 | 24*
C[C@H]1CN([C@@H](C)CO)C(=O)c2cccc(NC(=O)c3ccncc3)c2O[C@H]1CN(C)Cc1ccncc1 | 11 | · | -1 | 50 | · | · | · | ·
OC[C@@H]1[C@@H](c2ccc(/C=C/c3ccccc3)cc2)[C@H]2CN(Cc3cccnc3)CCCCN12 | -76 | · | -1 | 87 | · | · | · | ·

Compound activity deposited in PubChem BioAssay by Broad Institute.
